In the library only some 5.4% were active in any assay of this set; here they are far more common.
CSC inhib: cancer stem cell viability inhibitors, primary screen, luminescence | AID 2717, 2010 | cancer stem cell-like cells viability | inhibition, % at 7.5 µM | hit rate 1.1% among 300,000; in the data active = inhibition above about 75%; tested in HMLE shEcad cells
SKKanGAS inh: S. pyogenes SKKanGAS growth inhibitors in kanamycin, primary screen, streptokinase expression inhibitor project, SKKanGAS strain, BacTiter-Glo luminescence; 6 h; inhibition, % at 7.5 µM; hit rate 1.3% among 300,000; AID 1662, 2009;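 active = mean replicate score, as percent of positive control median, at least 50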;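 also: strain carries kanamycin resistance gene driven by streptokinase promoter and grows in 40 µg/ml kanamycin; loss of luminescence reflects streptokinase promoter inhibition or plain growth inhibition; 0% = median of DMSO wells and 100% = positive control at its reference dose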
T cruzi repl: inhibitors of intracellular T. cruzi growth, primary screen, luminescence, NIH3T3 host cells; hit rate 1.4% among 300,000; T. cruzi beta-gal in NIH3T3, 90 h; inhibition, % (concentration not given with the values);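 active = mean inhibition across valid replicates above about 55%, limit read from the data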;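 also: signal also drops with host cell toxicity which is not excluded here; 0% = plate median of DMSO wells and 100% = zero luminescence signal; higher percent means less beta-gal luminescence so fewer parasites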
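Test system: β-gal T. cruzi (Tulahuen C4) inside NIH/3T3 cells / Quantity: 5,000 cells/well / Measured by: luminescence from GalScreen with 0.05% NP40, read after 60 min / Medium: DMEM plus 2% FBS / Measure: parasite load inhibition, % / Reagent: Tulahuen C4 trypomastigotes, 5000/well / Schedule: co-culture of at least 90 h after 3 h attachment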
aSyn 5UTR inh: MLPCN primary screen, SNCA 5' untranslated region | AID 1813, 2009 | inhibition, % (tested at 7.5 µM) | hit rate 0.82% among 300,000 | alpha-synuclein 5'UTR reporter, inhibitor activity; in the data active = inhibition above about 60%;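 also: H4 neuroglioblastoma cells stably carrying SNCA 5'UTR luciferase fusion; 0% = DMSO wells and 100% = positive control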
Mdm2-MdmX inh: inhibitors of human Mdm2-MdmX association, primary screen, cell-based, luminescence, split luciferase, SaOS-2, uHTS. SaOS-2 split-luciferase Mdm2/MdmX complementation. inhibition, % at 8 µM. hit rate 3% among 330,000. AID 485346, 2010;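 active = inhibition of at least 50% at 8 µM in the primary screen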
Target sequence (O15151 whole entry, looked up): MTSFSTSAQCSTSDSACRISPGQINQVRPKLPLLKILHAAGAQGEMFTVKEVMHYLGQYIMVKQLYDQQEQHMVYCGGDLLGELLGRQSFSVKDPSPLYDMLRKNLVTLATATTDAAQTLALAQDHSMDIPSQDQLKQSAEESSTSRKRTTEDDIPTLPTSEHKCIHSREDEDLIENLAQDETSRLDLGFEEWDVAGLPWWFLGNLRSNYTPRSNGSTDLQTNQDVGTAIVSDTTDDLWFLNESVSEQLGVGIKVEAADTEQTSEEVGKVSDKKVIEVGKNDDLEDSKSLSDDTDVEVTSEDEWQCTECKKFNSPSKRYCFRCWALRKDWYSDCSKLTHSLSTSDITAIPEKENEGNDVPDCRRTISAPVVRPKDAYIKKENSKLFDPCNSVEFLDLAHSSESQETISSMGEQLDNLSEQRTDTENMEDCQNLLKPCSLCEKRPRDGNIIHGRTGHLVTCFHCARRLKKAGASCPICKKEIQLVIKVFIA
Target sequence (Q00987 whole entry, looked up): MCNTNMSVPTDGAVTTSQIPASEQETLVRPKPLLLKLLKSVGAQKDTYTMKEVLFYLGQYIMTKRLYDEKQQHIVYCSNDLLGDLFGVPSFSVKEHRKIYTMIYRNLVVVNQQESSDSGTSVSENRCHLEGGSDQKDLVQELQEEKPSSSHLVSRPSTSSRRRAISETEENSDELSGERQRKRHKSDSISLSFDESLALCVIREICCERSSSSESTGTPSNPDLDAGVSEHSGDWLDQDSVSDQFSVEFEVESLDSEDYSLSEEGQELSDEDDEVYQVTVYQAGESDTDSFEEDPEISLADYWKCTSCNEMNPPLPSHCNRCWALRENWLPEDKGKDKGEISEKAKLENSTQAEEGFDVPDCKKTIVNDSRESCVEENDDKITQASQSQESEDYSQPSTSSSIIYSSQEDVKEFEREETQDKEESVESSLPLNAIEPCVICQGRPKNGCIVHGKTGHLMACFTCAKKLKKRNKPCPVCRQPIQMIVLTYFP
* marks the source's active call; other numbers are inactive results; ! = not confirmed by another sample.

Results for COc1ccc(Cl)cc1NC(=O)C(C)OC(=O)C1=NNC(=O)CC1 (centres undefined) ?
CSC inhib: -18.9; Mdm2-MdmX inh: -1.2

How did CC1CC(C)(C)Nc2ccc(OC(=O)c3ccco3)cc21 (centres undefined) do in these assays?
CSC inhib: 11.3; SKKanGAS inh: 1.8; T cruzi repl: 10.7; aSyn 5UTR inh: 70.3*; Mdm2-MdmX inh: 32.4

What do the screens show for `C=CC[C@H](CC(=O)N(CCO)Cc1ccccc1)C(=O)NC[C@@H](OC(=O)[C@@H](CC=C)Cc1ccc(F)cc1)c1ccccc1`?
Mdm2-MdmX inh: 23.0

What do the screens show for `O=C(CN1c2ccccc2Sc2ccccc21)NNC(=O)Nc1ccc(Cl)c(Cl)c1`?
CSC inhib: 101.4*; SKKanGAS inh: 57.5*; T cruzi repl: 4.1; aSyn 5UTR inh: 5.6; Mdm2-MdmX inh: 4.6

What do the screens show for `Cn1nc([N+](=O)[O-])nc1Oc1ccc(C(C)(C)C)cc1`?
CSC inhib: -0.7; SKKanGAS inh: -16.1; T cruzi repl: 64.0*; aSyn 5UTR inh: -2.3; Mdm2-MdmX inh: -14.1

What do the screens show for `COC(=O)c1ccc(C)c(NS(=O)(=O)c2ccc(C)c([N+](=O)[O-])c2)c1`?
CSC inhib: 14.6; SKKanGAS inh: 2.3; T cruzi repl: 3.8; aSyn 5UTR inh: 3.2; Mdm2-MdmX inh: -13.0

How did CN(C)C=NC(=O)c1cc(C(=O)c2ccc(Cl)cc2Cl)c[nH]1 do in these assays?
CSC inhib: 1.7; SKKanGAS inh: 4.3; T cruzi repl: -14.2; aSyn 5UTR inh: 11.3; Mdm2-MdmX inh: 40.1

What do the screens show for `CCOC(=O)C1CCN(C(=O)Cn2nc(C)n3c(cc4cc(F)ccc43)c2=O)CC1`?
CSC inhib: -21.3; SKKanGAS inh: -2.1; T cruzi repl: 1.2; aSyn 5UTR inh: -10.7; Mdm2-MdmX inh: 5.1

What do the screens show for `COc1ccc(C(=O)C[n+]2cc(-c3ccc(OC)cc3)n3c2CCCC3)cc1`?
CSC inhib: -6.1; SKKanGAS inh: -12.5; T cruzi repl: 62.2*!; aSyn 5UTR inh: 4.7; Mdm2-MdmX inh: 36.6

What do the screens show for `COc1ccc(-c2nc(-c3cccs3)no2)cc1`?
CSC inhib: 13.9; SKKanGAS inh: 11.4; T cruzi repl: -2.6; aSyn 5UTR inh: 82.6*; Mdm2-MdmX inh: -80.0

Results for O=C(Nc1ccccc1)Nc1cc(OCC(F)(F)F)cc(OCC(F)(F)F)c1 ?
SKKanGAS inh: 51.7*; T cruzi repl: 87.1*; aSyn 5UTR inh: 74.4*

How did O=S(=O)(Nc1nc2ccccc2nc1Cl)c1ccc2ccccc2c1 do in these assays?
CSC inhib: 4.1; SKKanGAS inh: 51.4*; T cruzi repl: 1.9; aSyn 5UTR inh: 0.2; Mdm2-MdmX inh: 1.5

How did CC(C)CN(Cc1cc(=O)oc2cc3c(cc12)CCCC3)CC(C)C do in these assays?
CSC inhib: 30.6; SKKanGAS inh: 53.9*; T cruzi repl: -2.2; aSyn 5UTR inh: -5.9; Mdm2-MdmX inh: 8.8

How did CC(=O)Oc1ccc2c(c1)cc(C)n2C do in these assays?
CSC inhib: 8.9; SKKanGAS inh: -2.2; T cruzi repl: -9.9; aSyn 5UTR inh: 3.0; Mdm2-MdmX inh: -1.2

How did Cc1cc(=O)n2c(n1)SCOC2 do in these assays?
CSC inhib: -11.9; SKKanGAS inh: 8.3; T cruzi repl: -17.9; aSyn 5UTR inh: 14.0; Mdm2-MdmX inh: -13.7

How did C[C@@H]1CCCCCCCCC(=O)OCCN[C@H](C)CCCCCCCCC(=O)OCCN[C@H](C)CCCCCCCCC(=O)OCCN1 do in these assays?
CSC inhib: -5.8; Mdm2-MdmX inh: -5.0

Results for Cn1cnnc1SCc1ccc(C(=O)N=Nc2c(O)n(Cc3ccc(Cl)cc3)c3ccccc23)cc1 ?
CSC inhib: 29.3; SKKanGAS inh: 56.8*; T cruzi repl: inconclusive; aSyn 5UTR inh: 29.9; Mdm2-MdmX inh: 29.6

How did CC(C)c1nnc(NC(=O)c2c(O)c3cccc4c3n(c2=O)CCC4)s1 do in these assays?
CSC inhib: 24.3; SKKanGAS inh: 90.4*; T cruzi repl: -1.3; aSyn 5UTR inh: -10.8; Mdm2-MdmX inh: 18.2

What do the screens show for `Cc1ccc(-c2csc(NC(CO)c3nc4ccccc4n3CCOCCO)n2)cc1` (centres undefined)?
CSC inhib: -13.2; SKKanGAS inh: -2.0; T cruzi repl: -5.7; aSyn 5UTR inh: -71.4; Mdm2-MdmX inh: -8.1
